T cell HTS: modulates CD8 T cell binding to vesicles; 2C CD8+ T cell-vesicle binding, flow cytometry; stronger effect = lower value; response (vesicle binding), % at 7 µM; 330,000 tested, 0.068% active;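 active means response, share of CD8 T cells binding vesicles, and their 90th percentile fluorescence all below set limits, cut at about 80% in these data, passing the limit was not always enough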;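 further: values below 100% mean blocked vesicle binding to the CD8+ T cells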
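Test system: purified 2C TCR transgenic mouse naive CD8+ T cells. Probe or stimulus: QL9-peptide-loaded Drosophila micro-vesicles bearing Ld, ICAM-1 and B7-1. Incubation: binding step 1.5 h, 37 °C, antibody labelling 20 min, ice. Measured by: flow cytometry of vesicle-bound cells.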
Granule exo inh: lytic granule exocytosis inhibition; TALL-104 LAMP-1 surface exposure, flow cytometry; cells stimulated with thapsigargin and PMA; inhibition, % at 10 µM; 360,000 tested, 0.66% active;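 active means inhibition above about 55%, limit read from the data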
EP2 mod: EP2 receptor (human) modulation; EP2-expressing cells, cAMP HTRF FRET, PGE2 co-stimulation; induction, % at 25 µM; 260,000 tested, 0.83% active;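 active means compounds whose cAMP rise, as percent of the full-agonist control response, exceeds 60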;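 further: rat C6 glioma line stably carrying human EP2 under a CMV promoter; the protocol text gives 20 µM as final concentration; 100% = response of wells given 1 µM PGE2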
MC4R barr agon: agonists of human melanocortin 4 receptor (MC4R) beta-arrestin. P32245. U2OS MC4R beta-arrestin complementation, luminescence; percent of melanotan II response, DMSO zero. activation, % at 8.9 µM. 360,000 tested, 0.98% active;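 active means activation above a per-plate cutoff, the mean activation of sample wells on that plate plus 3 SD, cut at about 8% in these data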
Target sequence (P32245 whole entry, looked up): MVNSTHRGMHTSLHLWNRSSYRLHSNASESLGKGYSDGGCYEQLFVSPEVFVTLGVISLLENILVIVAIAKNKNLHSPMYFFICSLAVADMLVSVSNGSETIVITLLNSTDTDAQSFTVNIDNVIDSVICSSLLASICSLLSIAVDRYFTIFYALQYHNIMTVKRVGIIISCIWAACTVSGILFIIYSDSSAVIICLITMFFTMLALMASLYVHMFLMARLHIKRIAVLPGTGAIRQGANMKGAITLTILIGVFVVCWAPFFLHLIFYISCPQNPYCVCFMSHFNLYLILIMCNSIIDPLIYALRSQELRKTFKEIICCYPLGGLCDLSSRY
PGE2 EP2 inh: inhibitors of human EP2 prostaglandin E2 receptor. inhibition, % at 25 µM. C6 glioma cells expressing human EP2, cAMP TR-FRET; cells stimulated with saturating PGE2. P43116. AID 1422. 260,000 tested, 0.52% active;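 active means percent inhibition above 40 after rounding to a whole number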;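 further: rat C6 glioma host cells with rolipram phosphodiesterase inhibitor present; the protocol text gives 20 µM as final concentration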
MC4R antag cAMP: human MC4R antagonism in cAMP assay; inhibition, % at 6.5 µM; 360,000 tested, 0.48% active; AID 540295; P32245; MC4R-expressing cells, MTII-stimulated cAMP, LANCE TR-FRET;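 active means inhibition above its plate's cutoff, the mean of tested wells on that plate plus 3 SD, cut at about 29% in these data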;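 further: 0% = Melanotan II alone and 100% = Melanotan II plus saturating MCL0020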
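System: U2OS-MC4R stable cell line; Technique: Eu-cAMP/anti-cAMP TR-FRET, emission 671 nm; Repeats: single well per compound; Also added: Melanotan II; Dosing: one concentration, 6.5 µM nominal; Schedule: 30-min compound, 1-h challenge, 1-h detection, room temperature.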
The depositor's hits bear a star; ! = a repeat was not active. An excerpt weighted towards active compounds, which were near 2.6% of everything screened.

What do the screens show for `Oc1cccc2ccc(SSc3ccc4cccc(O)c4n3)nc12`?
EP2 mod: -63; PGE2 EP2 inh: 106*

Results for O=S(=O)(Nc1ccc(F)cc1)c1ccc(NC(=S)Nc2ccccc2)cc1 ?
T cell HTS: 150; Granule exo inh: 12; EP2 mod: -27; MC4R barr agon: -1; MC4R antag cAMP: 2

Results for O=C(COc1ccccc1)N(Cc1ccccc1)c1nc(-c2ccccc2)cs1 ?
T cell HTS: 603; Granule exo inh: -1; EP2 mod: -4; MC4R barr agon: 21*; PGE2 EP2 inh: 11; MC4R antag cAMP: 11

What do the screens show for `Nc1ncnc2c1ncn2[C@@H]1O[C@H](CO)[C@H](O)C1O` (some centres not stated)?
EP2 mod: 13; PGE2 EP2 inh: 8

How did Cn1c(=O)c2cc(NC(=O)Cc3cccnc3)ccc2n1-c1ccc2ccccc2c1 do in these assays?
Granule exo inh: 12; MC4R barr agon: -2; MC4R antag cAMP: 1

Results for Cc1cc(NC(=O)COC(=O)C2CC(=O)N(c3cccc(Cl)c3)C2)no1 (configuration not stated) ?
T cell HTS: inactive; Granule exo inh: 3; MC4R barr agon: -2; MC4R antag cAMP: 6

How did c1ccc2c(CN3CCN(Cc4c[nH]c5ccccc45)CC3)c[nH]c2c1 do in these assays?
EP2 mod: -21; PGE2 EP2 inh: 62*

How did CSc1cnn(-c2ccccc2)c(=O)c1SC do in these assays?
T cell HTS: 287; Granule exo inh: 2; EP2 mod: 3; MC4R barr agon: 0; PGE2 EP2 inh: 42*; MC4R antag cAMP: 6

Results for CCSc1nc2c(c(=O)n(C)c(=O)n2C)n1Cc1ccc(Cl)cc1 ?
T cell HTS: 250; Granule exo inh: -3; MC4R barr agon: -1; PGE2 EP2 inh: 7; MC4R antag cAMP: -38

Results for CC(C)n1c(=S)[nH]c2scc(-c3cccs3)c2c1=O ?
T cell HTS: 413; Granule exo inh: 0; EP2 mod: -19; MC4R barr agon: -2; PGE2 EP2 inh: 71*; MC4R antag cAMP: 9

What do the screens show for `O=C(c1cccc(C(F)(F)F)c1)N1CCc2c([nH]c3ccccc23)C1C(F)(F)F` (configuration not stated)?
T cell HTS: 421; Granule exo inh: -5; EP2 mod: -47; MC4R barr agon: 8.8*; PGE2 EP2 inh: 16; MC4R antag cAMP: 10

How did CC1CCCCN1c1nc(-c2ccncc2)nc2ccccc12 (configuration not stated) do in these assays?
T cell HTS: 214; Granule exo inh: 37; EP2 mod: 65*; MC4R barr agon: 1; PGE2 EP2 inh: 22; MC4R antag cAMP: -9

Results for Cc1nn(-c2ccccc2)c(Cl)c1/C=N/NC(=O)c1ccc(NS(=O)(=O)c2cccs2)cc1 ?
T cell HTS: 129; EP2 mod: -13; PGE2 EP2 inh: 23

What do the screens show for `Cn1cnnc1SCC(=O)Nc1ccc2nc(SCc3ccccc3Cl)sc2c1`?
T cell HTS: 399; Granule exo inh: 5; EP2 mod: -27; MC4R barr agon: 0; PGE2 EP2 inh: 5; MC4R antag cAMP: 17

How did COc1ccccc1N=C1NC(=O)/C(=C/c2ccc(N(C)C)cc2)S1 do in these assays?
T cell HTS: 305; Granule exo inh: 67*; MC4R barr agon: -2; MC4R antag cAMP: -22

What do the screens show for `COc1ccc(CC(=O)Nc2nc(-c3cc(OC)ccc3OC)cs2)cc1`?
T cell HTS: 423; Granule exo inh: 1; EP2 mod: 27; MC4R barr agon: 4; PGE2 EP2 inh: 0; MC4R antag cAMP: 17

Results for CCn1cc(CN2CCC(n3nccc3NC(=O)c3cccc(F)c3)CC2)c(C)n1 ?
T cell HTS: 0; Granule exo inh: 0; MC4R barr agon: 0; MC4R antag cAMP: 2

How did Cn1c(N)c(C(c2ccccc2)c2c(N)n(C)c(=O)n(C)c2=O)c(=O)n(C)c1=O do in these assays?
T cell HTS: 193; Granule exo inh: 5; EP2 mod: 5; MC4R barr agon: 1; PGE2 EP2 inh: 7; MC4R antag cAMP: 15

Results for Cc1nc(SCc2ccc(C(=O)O)cc2)nc2c1CCCC2 ?
T cell HTS: 160; Granule exo inh: 0; EP2 mod: 61*!; MC4R barr agon: 1; PGE2 EP2 inh: 6; MC4R antag cAMP: 12

How did CC1(c2ccccc2)CC(c2ccccc2)=Nc2ccccc2N1 (configuration not stated) do in these assays?
T cell HTS: 730; Granule exo inh: 1; EP2 mod: 88*; MC4R barr agon: -2; PGE2 EP2 inh: 8; MC4R antag cAMP: 5

What do the screens show for `COc1ccc(-n2ncc3c(=O)n(CC(=O)N4C(C)CCCC4C)cnc32)cc1` (configuration not stated)?
EP2 mod: -16; PGE2 EP2 inh: 12

Results for c1ccc2c(c1)C(=Nc1ccc(N=C3c4ccccc4-c4ccccc43)cc1)c1ccccc1-2 ?
EP2 mod: -8; PGE2 EP2 inh: 45*

Results for Cc1ccc2nc(/C(C#N)=C\c3ccc(N4CCOCC4)o3)[nH]c2c1 ?
T cell HTS: inactive; Granule exo inh: 1; EP2 mod: -44; MC4R barr agon: -2; PGE2 EP2 inh: 22; MC4R antag cAMP: -2

What do the screens show for `Cc1cc(NC(=O)c2ccc3c(c2)C(=O)N(C2CCCCC2)C3=O)no1`?
T cell HTS: 270; Granule exo inh: 0; EP2 mod: 17; MC4R barr agon: -1; PGE2 EP2 inh: 18; MC4R antag cAMP: 17

What do the screens show for `C=CC[C@@H](CC(=O)N(CCO)Cc1ccccc1)C(=O)N[C@H](COC(=O)[C@@H](CC=C)CC(=O)OC(C)(C)C)Cc1ccccc1`?
T cell HTS: 215; Granule exo inh: 2; MC4R barr agon: 9.3*; MC4R antag cAMP: 8

How did COc1cc(OC)cc(C(=O)NCC(=O)OCC(=O)NCc2ccco2)c1 do in these assays?
T cell HTS: 346; Granule exo inh: -7; MC4R barr agon: -1; MC4R antag cAMP: 8

How did Cc1cc(C)c(C#N)c(SCc2nc3ccccc3[nH]2)n1 do in these assays?
T cell HTS: 528; Granule exo inh: 0; EP2 mod: -31; MC4R barr agon: -2; PGE2 EP2 inh: 13; MC4R antag cAMP: -2

How did c1ccc2c[n+](CCCC[n+]3ccc4ccccc4c3)ccc2c1 do in these assays?
EP2 mod: -5; PGE2 EP2 inh: 43*

What do the screens show for `CCOc1ccc(/C=N/Nc2ccc(C(F)(F)F)cc2[N+](=O)[O-])cc1O`?
T cell HTS: 222; Granule exo inh: -4; EP2 mod: 31; MC4R barr agon: -2; PGE2 EP2 inh: 3; MC4R antag cAMP: -1

From PubChem BioAssay
